{"source": "paper PMC6420784", "about": "(Clinical lung cancer, 2018)", "key": {"[1]": {"assay": "Plasma pharmacokinetics of momelotinib and M-21", "assay_type": "in vivo, human", "settings": "for Cmax and AUCtau with b.i.d. dosing: across 100 mg and 150 mg dose levels (dose levels 2B, 3, and I); for dose proportionality of Cmax and AUCtau: day 15 of cycle 1, between dose level 1 (100 mg q.d.) and dose level 2A (200 mg q.d.); for Cmax / Tmax / half-life: human, oral; for Cmax: mean (%CV); for Cmax / Tmax / half-life / AUCtau, mean (%CV): momelotinib in plasma; for Tmax: median (Q1, Q3); for half-life: t1/2, median (Q1, Q3)"}, "[2]": {"tested_on": "patients with KRAS-mutated metastatic NSCLC", "assay": "Phase Ib safety: adverse events, dose-limiting toxicities, MTD", "assay_type": "in vivo, human", "settings": "for patients with AEs leading to dose interruptions or dose modifications: all dose levels, of the named drug", "in_short": "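Two 3 + 3 escalations. First, JAK/TBK1 inhibitor 100–200 mg q.d. or b.i.d. with MEK1/2 inhibitor 1.0 mg q.d. (level −1: 100 mg with 0.5 mg). Then MEK inhibitor 1.5 and 2.0 mg q.d. at the other drug's MTD. DLTs scored over the first 28-day cycle. MTD was the level below that with ≥2 DLTs. AEs recorded from first dose to 30 days post-dose, coded by MedDRA 19.1 and graded by CTCAE 4.03.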"}, "[3]": {"tested_on": "KRAS-mutated metastatic NSCLC", "assay": "Phase Ib efficacy: tumor response per RECIST, PFS, OS", "assay_type": "in vivo, human", "settings": "all 21 patients, n = 10", "in_short": "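Open-label, nonrandomized phase Ib in platinum-treated, refractory KRAS-mutated metastatic NSCLC (ECOG 0–1, measurable disease). Patients dosed until progression, unacceptable toxicity, consent withdrawal or refusal. CT at baseline and every 8 weeks, scored by RECIST 1.1. DCR at week 8 (CR+PR+SD) and ORR (CR+PR) given per dose level with Clopper–Pearson 90% CIs. PFS and OS by Kaplan–Meier. All enrolled patients analysed.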"}, "myelofibrosis patients": {"tested_on": "myelofibrosis patients", "settings": "once daily (q.d.), previously established; cited from earlier work"}, "[4]": {"tested_on": "previously treated KRAS-mutated advanced NSCLC", "settings": "single-agent trametinib 2.0 mg q.d., 10 of 86 patients; cited from earlier work"}, "[5]": {"settings": "plasma, day 15 of cycle 1, M1: momelotinib 100 mg q.d. with trametinib 1.0 mg q.d."}, "[6]": {"settings": "plasma, day 15 of cycle 1, M2A: momelotinib 200 mg q.d. with trametinib 1.0 mg q.d."}, "[7]": {"settings": "plasma, day 15 of cycle 1, M2B: momelotinib 100 mg b.i.d. with trametinib 1.0 mg q.d."}, "[8]": {"settings": "plasma, day 15 of cycle 1, M3: momelotinib 150 mg b.i.d. with trametinib 1.0 mg q.d."}, "[9]": {"settings": "plasma, day 15 of cycle 1, TI: momelotinib 150 mg b.i.d. with trametinib 1.5 mg q.d."}}, "note": "Values joined by “and” are separate entries in the source; they are usually repeats but may differ in a detail not shown here. Equal values may be shown once. Marks after values point to notes of the source that are not given here."}
{"compound": "N#CCNC(=O)c1ccc(-c2ccnc(Nc3ccc(N4CCOCC4=O)cc3)n2)cc1", "note": "[M-21]", "values": [{"measurement": "Cmax and AUCtau with b.i.d. dosing", "setting": "[1]", "result": "similar"}, {"measurement": "dose proportionality of Cmax and AUCtau", "setting": "[1]", "result": "more than dose-proportional increases"}, {"measurement": "M-21/Momelotinib Ratio, AUCtau, mean (%CV)", "setting": "[1]; [5]", "result": "2.6 (44.6)"}, {"measurement": "M-21/Momelotinib Ratio, Cmax, mean (%CV)", "setting": "[1]; [5]", "result": "2.2 (52.0)"}, {"measurement": "M-21/Momelotinib Ratio, AUCtau, mean (%CV)", "setting": "[1]; [6]", "result": "1.7 (52.8)"}, {"measurement": "M-21/Momelotinib Ratio, Cmax, mean (%CV)", "setting": "[1]; [6]", "result": "1.2 (47.2)"}, {"measurement": "M-21/Momelotinib Ratio, Cmax, mean (%CV)", "setting": "[1]; [7]", "result": "1.7 (38.3)"}, {"measurement": "M-21/Momelotinib Ratio, AUCtau, mean", "setting": "[1]; plasma, day 15 of cycle 1, M2B: momelotinib 100 mg b.i.d. with trametinib 1.0 mg q.d., n = 1", "result": "2.7^c"}, {"measurement": "M-21/Momelotinib Ratio, AUCtau, mean (%CV)", "setting": "[1]; [8]", "result": "1.3 (40.3)"}, {"measurement": "M-21/Momelotinib Ratio, Cmax, mean (%CV)", "setting": "[1]; [8]", "result": "1.3 (25.8)"}, {"measurement": "M-21/Momelotinib Ratio, AUCtau, mean (%CV)", "setting": "[1]; [9]", "result": "1.4 (20.6)"}, {"measurement": "M-21/Momelotinib Ratio, Cmax, mean (%CV)", "setting": "[1]; [9]", "result": "1.1 (13.7)"}]}
{"compound": "N#CCNC(=O)c1ccc(-c2ccnc(Nc3ccc(N4CCOCC4)cc3)n2)cc1", "note": "[Momelotinib, momelotinib]", "values": [{"measurement": "patients who discontinued because of AEs", "setting": "[2]; all 21 patients, n = 9", "result": 42.9, "unit": "%"}, {"measurement": "patients with AEs leading to dose interruptions or dose modifications", "setting": "[2]", "result": 47.6, "unit": "%"}, {"measurement": "maximum tolerated dose (MTD) of momelotinib", "setting": "[2]; b.i.d., in combination with trametinib 1.0 mg q.d. (dose level M3)", "result": 150, "unit": "mg"}, {"measurement": "patients who discontinued because of PD", "setting": "[3]", "result": 47.6, "unit": "%"}, {"measurement": "Cmax and AUCtau with b.i.d. dosing", "setting": "[1]", "result": "similar"}, {"measurement": "dose proportionality of Cmax and AUCtau", "setting": "[1]", "result": "more than dose-proportional increases"}, {"measurement": "maximum momelotinib plasma concentrations", "setting": "[1]; discussion summary", "result": "approximately 300 ng/mL"}, {"measurement": "maximum momelotinib plasma concentrations", "setting": "[1]; equal to approximately 300 ng/mL", "result": 0.72, "unit": "µmol/L"}, {"measurement": "Cmax", "setting": "[1]; [5]", "result": 0.136, "unit": "µg/mL"}, {"measurement": "Cmax", "setting": "[1]; [6]", "result": 0.572, "unit": "µg/mL"}, {"measurement": "Cmax", "setting": "[1]; [7]", "result": 0.319, "unit": "µg/mL"}, {"measurement": "Cmax", "setting": "[1]; [8]", "result": 0.29, "unit": "µg/mL"}, {"measurement": "Cmax", "setting": "[1]; [9]", "result": 0.359, "unit": "µg/mL"}, {"measurement": "Tmax", "setting": "[1]; [5]", "result": 1.9, "unit": "h"}, {"measurement": "Tmax", "setting": "[1]; [6]", "result": 2, "unit": "h"}, {"measurement": "Tmax", "setting": "[1]; [7]", "result": 0.9, "unit": "h"}, {"measurement": "Tmax", "setting": "[1]; [8]", "result": 1.1, "unit": "h"}, {"measurement": "half-life", "setting": "[1]; [5]", "result": 6.9, "unit": "h"}, {"measurement": "half-life", "setting": "[1]; [6]", "result": 8.7, "unit": "h"}, {"measurement": "half-life", "setting": "[1]; [7]", "result": 8.3, "unit": "h"}, {"measurement": "half-life", "setting": "[1]; [8]", "result": 6.1, "unit": "h"}, {"measurement": "AUCtau, mean (%CV)", "setting": "[1]; day 15 of cycle 1, M1: momelotinib 100 mg q.d. with trametinib 1.0 mg q.d.", "result": "774.3 (47.1) ng/mL/h"}, {"measurement": "AUCtau, mean (%CV)", "setting": "[1]; day 15 of cycle 1, M2A: momelotinib 200 mg q.d. with trametinib 1.0 mg q.d.", "result": "3901.9 (48.2) ng/mL/h"}, {"measurement": "AUCtau, mean (%CV)", "setting": "[1]; day 15 of cycle 1, M2B: momelotinib 100 mg b.i.d. with trametinib 1.0 mg q.d.", "result": "2568.3 (53.0) ng/mL/h"}, {"measurement": "AUCtau, mean (%CV)", "setting": "[1]; day 15 of cycle 1, M3: momelotinib 150 mg b.i.d. with trametinib 1.0 mg q.d.", "result": "2214.1 (71.5) ng/mL/h"}, {"measurement": "AUCtau, mean (%CV)", "setting": "[1]; day 15 of cycle 1, TI: momelotinib 150 mg b.i.d. with trametinib 1.5 mg q.d.", "result": "1871.1 (8.2) ng/mL/h"}, {"measurement": "MTD of momelotinib as a single agent", "setting": "myelofibrosis patients", "result": 200, "unit": "mg"}]}
{"compound": "CC(=O)Nc1cccc(-n2c(=O)n(C3CC3)c(=O)c3c(Nc4ccc(I)cc4F)n(C)c(=O)c(C)c32)c1", "note": "[trametinib]", "values": [{"measurement": "patients with AEs leading to dose interruptions or dose modifications", "setting": "[2]", "result": 52.4, "unit": "%"}, {"measurement": "maximum tolerated dose (MTD) of trametinib", "setting": "[2]; q.d., in combination with momelotinib 150 mg b.i.d. (dose level M3)", "result": "1.0 mg and 1 mg"}, {"measurement": "PR", "setting": "[4]", "result": 11.6, "unit": "%"}]}
